Bounds are passed on as bounds.

For orientation: IC50 means the concentration needed to halve the response being measured. High values mean lower potency, low ones higher potency.

Experiment [1] concerns the target Nucleosome-remodeling factor subunit BPTF (Homo sapiens, UniProt Q12830). Briefly: Inhibition of BPTF (unknown origin) by TR-FRET assay.
The target in experiment [2] is Bromodomain-containing protein 4 (Homo sapiens, UniProt O60885, Y390A). The experiment can be described thus: Displacement of Alexa Fluor 647 labelled ligand from His6-tagged BRD4 BD1 (1 to 477 residues)/BD2 Y390A mutant (unknown origin) after 30 mins by TR-FRET assay. An outline of the steps:
(§1)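 BET selectivity by TR-FRET fluoroligand displacement. Uses tandem BET bromodomain constructs carrying a mutation in the non-assayed bromodomain.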
In general terms: Time-resolved FRET reads energy transfer from a long-lived donor to a nearby acceptor.

The target in experiment [3] is Bromodomain-containing protein 4 (Homo sapiens, UniProt O60885, Y97A). Briefly: Displacement of Alexa Fluor 647 labelled ligand from His6-tagged BRD4 BD2 (1 to 477 residues)/BD1 Y97A mutant (unknown origin) after 30 mins by TR-FRET assay. In outline:
as §1

For experiment [4], the species on record is Homo sapiens. Briefly: Selectivity ratio, ratio of displacement of Alexa Fluor 647 labelled ligand from His6-tagged BRD4 BD1 (1 to 477 residues)/BD2 Y390A mutant (unknown origin) to displacement of SGRG-K(Ac)-GG-K(Ac)-GLG-K(Ac)-GGAKRHRKV-biotin) from His6/FLAG-tagged TEV fused ATAD2 bromodomain (981 to 1121 residues) expressed in Escherichia coli BL21(DE3) cells.

The species named for experiment [5] is Homo sapiens. The experiment can be described thus: Selectivity ratio, ratio of displacement of Alexa Fluor 647 labelled ligand from His6-tagged BRD4 BD2 (1 to 477 residues)/BD1 Y97A mutant (unknown origin) to displacement of SGRG-K(Ac)-GG-K(Ac)-GLG-K(Ac)-GGAKRHRKV-biotin) from His6/FLAG-tagged TEV fused ATAD2 bromodomain (981 to 1121 residues) expressed in Escherichia coli BL21(DE3) cells.

In experiment [6] the target is ATPase family AAA domain-containing protein 2B (Homo sapiens, UniProt Q9ULI0). The experiment can be described thus: Displacement of biotinylated H4 peptide from ATAD2B bromodomain (unknown origin) by TR-FRET assay.
Experiment [7] deals with Bromodomain-containing protein 2 (Homo sapiens, UniProt P25440, Y113A). The experiment can be described thus: Displacement of Alexa Fluor 647 labelled ligand from His6-tagged BRD2 BD2 (1 to 473 residues)/BD1 Y113A mutant (unknown origin) after 30 mins by TR-FRET assay. An outline of the steps: as §1
Experiment [8] has as its target Bromodomain-containing protein 3 (Homo sapiens, UniProt Q15059, Y348A). The experiment can be described thus: Displacement of Alexa Fluor 647 labelled ligand from His6-tagged BRD3 BD1(1 to 435 residues)/BD2 Y348A mutant (unknown origin) after 30 mins by TR-FRET assay. An outline of the steps:
as §1

Experiment [9] deals with Bromodomain-containing protein 3 (Homo sapiens, UniProt Q15059, Y73A). The experiment can be described thus: Displacement of Alexa Fluor 647 labelled ligand from His6-tagged BRD3 BD2(1 to 435 residues)/BD1 Y73A mutant (unknown origin) after 30 mins by TR-FRET assay. In outline:
as §1

Experiment [10] deals with Bromodomain testis-specific protein (Homo sapiens, UniProt Q58F21, Y309A). The experiment can be described thus: Displacement of Alexa Fluor 647 labelled ligand from His6/FLAG-tagged TEV fused BRDT BD1(1 to 397 residues)/BD2 Y309A mutant (unknown origin) after 30 mins by TR-FRET assay. In outline:
as §1

Experiment [11] concerns the target Bromodomain testis-specific protein (Homo sapiens, UniProt Q58F21, Y66A). The experiment can be described thus: Displacement of Alexa Fluor 647 labelled ligand from His6/FLAG-tagged TEV fused BRDT BD2(1 to 397 residues)/[…] mutant (unknown origin) after 30 mins by TR-FRET assay. In outline:
as §1

In another experiment the target is Peregrin (Homo sapiens, UniProt P55201). The experiment can be described thus: Inhibition of BRPF1 (unknown origin) by TR-FRET assay.
Experiment [12] has as its target Bromodomain-containing protein 1 (Homo sapiens, UniProt O95696). Briefly: Inhibition of BRPF2 (unknown origin) by TR-FRET assay.
For experiment [13], the species on record is Homo sapiens. The experiment can be described thus: Selectivity ratio, ratio of inhibition of TAF1 BD2 (unknown origin) to displacement of SGRG-K(Ac)-GG-K(Ac)-GLG-K(Ac)-GGAKRHRKV-biotin) from His6/FLAG-tagged TEV fused ATAD2 bromodomain (981 to 1121 residues) expressed in Escherichia coli BL21(DE3) cells.
The species named for experiment [14] is Homo sapiens. The experiment can be described thus: Selectivity ratio, ratio of inhibition of BRPF3 (unknown origin) to Displacement of biotinylated H4 peptide from ATAD2B bromodomain (unknown origin) by TR-FRET assay.
Experiment [15] is filed under the species Homo sapiens. The experiment can be described thus: Selectivity ratio, ratio of inhibition of TAF1 BD2 (unknown origin) to Displacement of biotinylated H4 peptide from ATAD2B bromodomain (unknown origin) by TR-FRET assay.

Chain of Bromodomain-containing protein 3 (Homo sapiens, UniProt Q15059, Y73A) (Q15059 2-726 Y73A limits assumed): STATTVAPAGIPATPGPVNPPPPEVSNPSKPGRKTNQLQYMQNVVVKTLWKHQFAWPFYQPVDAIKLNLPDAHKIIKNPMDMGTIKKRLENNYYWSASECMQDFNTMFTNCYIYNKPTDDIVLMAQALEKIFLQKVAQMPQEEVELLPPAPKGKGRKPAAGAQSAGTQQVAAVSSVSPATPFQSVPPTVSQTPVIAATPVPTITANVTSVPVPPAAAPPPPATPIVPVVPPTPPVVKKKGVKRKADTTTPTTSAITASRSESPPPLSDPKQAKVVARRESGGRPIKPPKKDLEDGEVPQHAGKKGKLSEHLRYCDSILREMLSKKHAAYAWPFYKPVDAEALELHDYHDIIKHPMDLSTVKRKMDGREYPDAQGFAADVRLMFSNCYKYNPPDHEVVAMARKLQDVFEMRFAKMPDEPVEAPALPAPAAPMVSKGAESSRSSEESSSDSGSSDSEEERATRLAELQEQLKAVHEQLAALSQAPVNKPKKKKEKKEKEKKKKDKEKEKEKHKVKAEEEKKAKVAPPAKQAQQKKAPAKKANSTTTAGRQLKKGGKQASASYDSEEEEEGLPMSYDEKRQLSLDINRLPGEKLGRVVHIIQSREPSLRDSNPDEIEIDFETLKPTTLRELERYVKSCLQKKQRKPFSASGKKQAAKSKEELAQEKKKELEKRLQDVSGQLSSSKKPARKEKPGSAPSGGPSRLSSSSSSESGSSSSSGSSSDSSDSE
Chain of Bromodomain-containing protein 2 (P25440 whole entry Y113A, the tested form may be a part): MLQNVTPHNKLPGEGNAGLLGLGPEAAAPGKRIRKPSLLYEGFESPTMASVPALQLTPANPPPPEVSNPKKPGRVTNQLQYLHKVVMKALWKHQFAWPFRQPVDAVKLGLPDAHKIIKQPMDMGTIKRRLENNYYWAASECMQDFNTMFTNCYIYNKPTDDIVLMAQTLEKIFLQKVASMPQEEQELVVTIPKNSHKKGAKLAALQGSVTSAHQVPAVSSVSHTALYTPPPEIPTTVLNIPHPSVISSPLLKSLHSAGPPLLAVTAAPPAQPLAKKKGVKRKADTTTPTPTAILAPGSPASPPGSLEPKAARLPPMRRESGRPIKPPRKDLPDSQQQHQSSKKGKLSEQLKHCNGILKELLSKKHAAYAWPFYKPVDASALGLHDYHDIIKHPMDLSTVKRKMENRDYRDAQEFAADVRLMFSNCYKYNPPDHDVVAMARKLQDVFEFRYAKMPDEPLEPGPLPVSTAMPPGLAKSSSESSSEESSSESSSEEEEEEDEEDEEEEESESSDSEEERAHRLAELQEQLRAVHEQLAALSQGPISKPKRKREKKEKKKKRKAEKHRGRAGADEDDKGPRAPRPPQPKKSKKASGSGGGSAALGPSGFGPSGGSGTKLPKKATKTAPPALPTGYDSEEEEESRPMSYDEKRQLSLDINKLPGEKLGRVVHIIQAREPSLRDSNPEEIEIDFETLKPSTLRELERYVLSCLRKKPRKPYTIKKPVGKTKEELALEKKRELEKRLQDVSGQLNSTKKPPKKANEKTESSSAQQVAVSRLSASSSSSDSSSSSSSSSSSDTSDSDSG
Chain of Bromodomain-containing protein 3 (Homo sapiens, UniProt Q15059, Y348A) (Q15059 2-726 Y348A limits assumed): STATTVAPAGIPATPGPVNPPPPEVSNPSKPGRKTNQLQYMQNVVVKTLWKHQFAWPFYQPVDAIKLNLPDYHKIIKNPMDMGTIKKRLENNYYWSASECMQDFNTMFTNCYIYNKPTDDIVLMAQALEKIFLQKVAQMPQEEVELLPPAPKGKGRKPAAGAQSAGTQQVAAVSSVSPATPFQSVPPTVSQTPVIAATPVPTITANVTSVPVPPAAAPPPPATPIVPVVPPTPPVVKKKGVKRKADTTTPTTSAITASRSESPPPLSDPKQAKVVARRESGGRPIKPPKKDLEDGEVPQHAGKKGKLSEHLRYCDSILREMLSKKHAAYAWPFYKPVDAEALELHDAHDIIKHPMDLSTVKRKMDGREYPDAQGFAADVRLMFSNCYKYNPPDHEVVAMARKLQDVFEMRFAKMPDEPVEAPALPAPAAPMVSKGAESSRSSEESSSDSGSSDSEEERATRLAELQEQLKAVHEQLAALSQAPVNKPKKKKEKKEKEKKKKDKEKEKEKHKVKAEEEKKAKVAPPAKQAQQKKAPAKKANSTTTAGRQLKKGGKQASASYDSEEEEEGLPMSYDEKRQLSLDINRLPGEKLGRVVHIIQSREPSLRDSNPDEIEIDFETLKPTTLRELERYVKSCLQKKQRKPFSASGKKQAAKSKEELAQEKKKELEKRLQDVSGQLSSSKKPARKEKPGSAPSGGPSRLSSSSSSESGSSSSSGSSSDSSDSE
Chain of ATPase family AAA domain-containing protein 2B (Q9ULI0 whole entry, the tested form may be a part): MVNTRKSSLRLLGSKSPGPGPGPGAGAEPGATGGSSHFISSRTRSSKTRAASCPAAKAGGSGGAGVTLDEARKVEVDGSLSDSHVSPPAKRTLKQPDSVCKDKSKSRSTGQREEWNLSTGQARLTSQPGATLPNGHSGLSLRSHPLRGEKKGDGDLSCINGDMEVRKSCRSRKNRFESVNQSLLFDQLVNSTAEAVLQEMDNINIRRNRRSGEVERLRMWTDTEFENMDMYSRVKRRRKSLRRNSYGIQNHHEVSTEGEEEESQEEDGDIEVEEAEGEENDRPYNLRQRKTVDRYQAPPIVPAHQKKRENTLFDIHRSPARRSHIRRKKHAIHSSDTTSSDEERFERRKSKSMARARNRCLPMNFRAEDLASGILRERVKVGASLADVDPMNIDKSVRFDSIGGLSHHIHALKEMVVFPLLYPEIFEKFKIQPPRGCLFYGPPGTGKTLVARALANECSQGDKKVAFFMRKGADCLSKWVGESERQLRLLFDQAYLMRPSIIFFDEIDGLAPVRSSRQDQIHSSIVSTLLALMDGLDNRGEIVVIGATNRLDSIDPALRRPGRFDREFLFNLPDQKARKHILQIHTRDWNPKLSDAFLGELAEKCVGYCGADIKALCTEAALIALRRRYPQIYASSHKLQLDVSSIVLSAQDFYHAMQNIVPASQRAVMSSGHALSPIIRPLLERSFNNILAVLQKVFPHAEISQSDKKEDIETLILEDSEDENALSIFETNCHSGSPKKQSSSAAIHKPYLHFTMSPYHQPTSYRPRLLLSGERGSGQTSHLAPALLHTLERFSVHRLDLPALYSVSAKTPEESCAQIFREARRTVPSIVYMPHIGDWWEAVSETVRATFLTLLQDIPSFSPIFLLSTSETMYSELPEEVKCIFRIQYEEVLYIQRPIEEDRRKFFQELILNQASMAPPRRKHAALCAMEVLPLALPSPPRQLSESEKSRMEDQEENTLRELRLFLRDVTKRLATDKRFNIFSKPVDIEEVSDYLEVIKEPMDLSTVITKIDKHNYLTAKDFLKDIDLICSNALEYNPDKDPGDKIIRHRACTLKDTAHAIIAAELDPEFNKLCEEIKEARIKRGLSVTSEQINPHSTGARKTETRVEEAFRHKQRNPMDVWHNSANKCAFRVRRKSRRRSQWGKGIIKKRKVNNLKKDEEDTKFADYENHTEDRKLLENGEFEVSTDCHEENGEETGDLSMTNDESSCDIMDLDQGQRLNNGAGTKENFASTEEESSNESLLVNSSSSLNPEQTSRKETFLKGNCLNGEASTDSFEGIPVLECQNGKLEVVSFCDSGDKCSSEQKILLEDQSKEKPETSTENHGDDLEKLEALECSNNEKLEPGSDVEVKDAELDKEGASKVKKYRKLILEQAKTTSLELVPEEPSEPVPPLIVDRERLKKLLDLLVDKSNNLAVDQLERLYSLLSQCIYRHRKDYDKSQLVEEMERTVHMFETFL
Chain of Peregrin (P55201 whole entry): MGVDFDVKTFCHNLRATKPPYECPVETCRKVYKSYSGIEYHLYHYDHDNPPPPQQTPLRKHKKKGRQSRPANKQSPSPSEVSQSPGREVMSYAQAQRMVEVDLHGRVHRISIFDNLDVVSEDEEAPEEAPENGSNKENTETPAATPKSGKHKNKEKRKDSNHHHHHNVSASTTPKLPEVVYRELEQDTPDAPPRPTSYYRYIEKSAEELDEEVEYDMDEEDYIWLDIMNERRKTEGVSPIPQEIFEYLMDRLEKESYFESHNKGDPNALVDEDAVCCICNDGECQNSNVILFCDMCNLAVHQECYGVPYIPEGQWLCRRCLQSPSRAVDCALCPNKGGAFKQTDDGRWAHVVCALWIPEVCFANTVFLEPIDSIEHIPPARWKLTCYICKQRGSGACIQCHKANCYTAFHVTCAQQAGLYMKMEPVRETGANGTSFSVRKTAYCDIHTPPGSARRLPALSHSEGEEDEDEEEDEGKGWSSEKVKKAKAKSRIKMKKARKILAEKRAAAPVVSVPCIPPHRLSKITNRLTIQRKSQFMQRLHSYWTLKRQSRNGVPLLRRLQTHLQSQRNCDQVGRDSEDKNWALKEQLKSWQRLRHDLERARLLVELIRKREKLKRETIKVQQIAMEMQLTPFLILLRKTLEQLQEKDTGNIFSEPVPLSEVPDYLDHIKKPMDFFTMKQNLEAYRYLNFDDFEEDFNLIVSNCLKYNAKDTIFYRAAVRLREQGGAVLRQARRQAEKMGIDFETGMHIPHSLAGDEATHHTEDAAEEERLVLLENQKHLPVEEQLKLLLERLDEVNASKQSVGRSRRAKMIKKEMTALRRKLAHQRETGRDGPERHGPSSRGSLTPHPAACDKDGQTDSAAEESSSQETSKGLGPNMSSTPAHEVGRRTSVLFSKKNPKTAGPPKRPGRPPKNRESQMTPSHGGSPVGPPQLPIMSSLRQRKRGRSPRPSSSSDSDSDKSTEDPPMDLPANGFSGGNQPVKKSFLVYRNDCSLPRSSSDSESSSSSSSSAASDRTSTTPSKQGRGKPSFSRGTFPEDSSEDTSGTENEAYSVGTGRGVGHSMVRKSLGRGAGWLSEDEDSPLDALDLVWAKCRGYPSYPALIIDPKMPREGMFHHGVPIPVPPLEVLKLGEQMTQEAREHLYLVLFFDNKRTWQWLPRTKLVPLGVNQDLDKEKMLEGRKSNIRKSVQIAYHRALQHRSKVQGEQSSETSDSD

As to `CC1(C2CC2)NC(=O)N(CC(=O)Nc2ccc(Br)c(S(=O)(=O)N3CCCCC3)c2)C1=O` (racemic), the IC50 in experiment [1] was 63.1 µM; in experiment [2], 50.1 µM; in experiment [3], 20 µM; in [6], 0.501 µM; in experiment [7] it was 20 µM; in experiment [8], more than 50.1 µM. The IC50 in [9] is 31.6 µM; in experiment [10], 25.1 µM; in experiment [11] it was 15.8 µM; on Peregrin, more than 100 µM; in experiment [12] it was 12.6 µM. The Selectivity ratio in the experiment listed under Homo sapiens [4] is more than 100; in the experiment filed under Homo sapiens [5], 60; in the experiment listed under Homo sapiens [13] it was more than 10; in the experiment filed under Homo sapiens [14] it was more than 10; in the experiment listed under Homo sapiens [15], more than 10.

(Values after ChEMBL document CHEMBL4311956, “A Qualified Success: Discovery of a New Series of ATAD2 Bromodomain Inhibitors with a Novel Binding Mode Using High-Throughput Screening and Hit Qualification” (J Med Chem, 2019).)
